Source: PubChem
H69AR inhibit – proliferation blockers of H69AR lung cancer cells, primary screen, cell-based, human, 86K library; H69AR lung tumor viability, ATP luminescence, 72 h; stronger effect = lower value; hit rate 6% among 85,000; AID 598, 2007; viability, % at 10 µM;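 active = viability at or below 40%; inactive = viability above 40%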;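 note: multidrug resistant small cell line overexpressing MRP-1 efflux transporter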
HUVEC inhibit – inhibitors of HUVEC proliferation, primary screen, cell-based, 384-well; CellTiter-Glo luminescence, 72 h; stronger effect = lower value; viability, % at 10 µM (by protocol); hit rate 1.1% among 86,000;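 active = viability at or below 30%; inactive = viability above 30%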
bCat KO growth – primary screen for growth suppressors in beta-catenin knockout HCT116 cells (colon tumor, human); hit rate 1.5% among 140,000; viability, % at 10 µM; HCT116 beta-catenin knockout viability, CellTiter-Glo, 60 h; stronger effect = lower value;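 active = viability at or under a set limit, the compound median less 4 SD, cut at about 6% in these data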
Fibroblast inh – antiproliferative effect on LL 47 fibroblasts – human, LL 47 cells, CellTiter-Glo luminescence, primary screen. viability, % at 10 µM. LL 47 human lung fibroblast viability, ATP luminescence; stronger effect = lower value. hit rate 1.1% among 85,000;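 active = viability at or below 50% in the single dose screen; inactive = viability above 50%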;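 note: compound exposure lasted 72 h before the ATP readout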
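Test system: LL 47 human lung fibroblasts / Quantity: 1,150 cells in each well / Medium: IMEM growth medium with 15% fetal bovine serum / Incubation: 72 h compound exposure at 37 °C after overnight plating / Detection: CellTiter-Glo luminescence measuring cellular ATP / Read-out: % viability versus median cells-only luminescence / Benchmarks: cell-only wells, no compound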
HCT116 PTEN-null – growth suppression of PTEN-null HCT116, primary screen, cell-based, CellTiter-Glo. hit rate 1.2% among 140,000. viability, % at 10 µM. AID 827, 2007. HCT116 PTEN-null viability, 60 h; stronger effect = lower value;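 active = viability at or below a set limit, 4 SD under the median of all tested compounds, cut at about 3.7% in these data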;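 note: PTEN knockout HCT116 line with beta catenin targeted HCT116 as companion control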
Numbers stand for hits; n = inactive; x = no result shown. This excerpt belongs to a sample that is enriched for hits.

SMILES	H69AR inhibit	HUVEC inhibit	bCat KO growth	Fibroblast inh	HCT116 PTEN-null
CCOC(=O)CNS(=O)(=O)c1cc(-c2nnc(Nc3ccc4c(c3)OCO4)c3ccccc23)ccc1C	x	x	3.6	x	3.5
CN(C)CCN(C(=O)/C=C/c1cccs1)c1nc2c(F)cc(F)cc2s1	x	x	1.6	x	2.0
CCN(CC)S(=O)(=O)c1ccc(N2CCOCC2)c(NC(=O)c2c3c(nc4ccccc24)CCC3)c1	x	x	n	x	n
CN1c2ccccc2-c2nc3ccccc3n2C1c1cccs1 (stereo not drawn)	x	x	n	x	n
Cc1ccc(NS(=O)(=O)c2ccc3c(c2)c(=O)n(C)c(=O)n3C)cc1F	n	n	n	n	n
C[C@H](NS(=O)(=O)c1ccccc1)C(=O)OCC(=O)NC(=O)Nc1ccc2c(c1)OCCO2	x	x	n	x	n
Oc1ccccc1-c1nnc(SCCN2CCOCC2)n1Cc1ccccc1	15	n	2.7	24	2.4
CC(=O)c1c(C)nc(-c2ccc(Cl)cc2Cl)n1O	n	n	n	n	1.2
COc1nnnc2c1sc1nc(N3CCOCC3)c3c(c12)CC(C)(C)OC3	n	n	x	n	x
Clc1ccc(CNCc2cccs2)c(Cl)c1	x	x	n	x	n
COc1cc(/C=N/NC(=O)CCn2c3ccccc3c3ccccc32)cc(OC)c1OC	x	x	n	x	n
N#Cc1ccc2ccn(CC(=O)NC3CCCCC3)c2c1	n	n	n	n	n
COc1ccc(CCc2nc(C)ccc2O)cc1	x	x	n	x	n
COc1cccc(-c2nc(-c3ccccn3)no2)c1OC	n	n	n	n	n
Cc1ccc(NC(=O)c2cccc(S(=O)(=O)N(C)c3ccccc3)c2)cc1S(=O)(=O)N1CCOCC1	x	x	n	x	n
COc1ccc(Cn2c(SCc3ccc(C)cc3)nc3cc(OC)c(OC)cc3c2=N)cc1Cl	x	x	1.2	x	1.2
Cc1cc(N2CCC(C)CC2)nc(NCc2ccccc2)n1	x	x	2.8	x	n
Cc1c(OCc2ccccc2)c(=O)ccn1Cc1ccc(Cl)cc1	3.9	n	n	n	n
CSc1nnc(CSc2cc(C)nc(N(C)C)n2)o1	x	x	n	x	n
Cn1c(N)c(C(=O)COC(=O)C2(c3cccc(F)c3)CCCC2)c(=O)n(C)c1=O	n	n	n	n	n
COc1cccc(CN2C(=O)CCC2(C)C(=O)NC2CCCC2)c1 (stereo not drawn)	n	n	n	n	n
COc1ccc(F)cc1S(=O)(=O)Nc1cccc(C(=O)O)c1	x	x	n	x	n
CNc1ccc(Br)cc(C(=O)/C=C/c2cc(OC)ccc2OC)c1=O	0.6	n	n	n	n
O=C(NNc1ccccc1Br)C(O)(c1cccc(C(F)(F)F)c1)c1cccc(C(F)(F)F)c1	x	x	1.9	x	2.1
CS(=O)(=O)Cc1nc2ccccc2oc1=O	22.1	n	n	n	n
SMILES	H69AR inhibit	HUVEC inhibit	bCat KO growth	Fibroblast inh	HCT116 PTEN-null
CSc1nnc2c3c4c(sc3nc(-n3nc(C)cc3C)n12)COC(C)(C)C4	n	n	n	n	n
CSc1cc(/C=N/O)c(SC)s1	x	x	n	x	n
O=C(CCC1CCCC1)N1CCC(N2CCCCCC2)CC1	x	x	n	x	n
C=C(C(=O)c1ccccc1)C(C)CC(=O)c1ccccc1 (stereo not drawn)	x	x	2.1	x	1.5
Cc1cccc(NC(=S)NC2CC3CCC(C2)N3Cc2ccco2)c1 (stereo not drawn)	x	x	n	x	n
CC12CCC(c3c(C(=O)Nc4nccs4)nn(-c4ccccc4)c31)C2(C)C (stereo not drawn)	20.4	n	1.4	n	1.6
COCCNC(=O)COC(=O)/C=C/c1c(C)nn(Cc2ccc(Cl)cc2Cl)c1Cl	n	n	n	n	n
Cc1cc(C(=O)N2CCc3ccccc32)n(-c2ccccc2)n1	22	n	n	n	n
C[N+]1(CC#CC(O)(c2ccccc2)c2ccccc2)CCCC1	x	x	n	x	n
Cc1c(NS(=O)(=O)c2ccc3c(c2)c(=O)n(C)c(=O)n3C)c(=O)n(-c2ccccc2)n1C	n	n	n	n	n
COc1cccc(-c2cc(C(=O)N3CCN(c4ncccn4)CC3)c3ccccc3n2)c1	19	n	n	n	n
